HSP90 inh – HSP90 refolding inhibition in rabbit reticulocyte lysate; inhibition, % at 5.6 µM; 290,000 tested, 0.91% active; luciferase refolding luminescence, 3 h;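 active means inhibition above the screen-wide mean plus 3 SD, computed separately per campaign, cut at about 16% in these data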;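 further: 0% = DMSO wells and 100% = 60 µM geldanamycin wells; inhibitors lower the luminescence because luciferase stays unfolded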
HSF1 inhib – HSF1 inhibition; NIH3T3-HGL HSE-luciferase, MG132-induced, luminescence 8 h; stronger effect = lower value; activity change, negative = inhibition, % at 7.5 µM (by protocol); 300,000 tested, 0.77% active; AID 2098;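 active means more than half of replicate wells show activity change below -50%, luminescence cut by over half; inconclusive means some wells, but at most half, below -50%; inactive means no replicate well below -50%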;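 further: luciferase reports HSF-1 transcriptional activity via heat shock element; 0% = median of DMSO wells and -100% = zero luminescence signal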
Hep lipid drop – hepatic lipid droplet formation modulation. AML12 mouse hepatocytes, oleate lipid droplets, BODIPY imaging. inhibition, % at 6.5 µM. 240,000 tested, 0.4% active;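 active means lipid droplet intensity inhibited by at least 50%, with more than 500 cells counted; inconclusive means wells with under 300 cells, treated as cytotoxic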
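Assay system: AML12 hepatocytes (mouse); Probe or stimulus: oleic acid at 100 µM to induce lipid droplet formation; Dosing: compound at 6.5 µM only; Schedule: compound with oleate, overnight; Detection: fluorescence imaging, 20x objective, two fields per well; Measure: % inhibition of lipid droplet signal.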
HSF-1 act – increases HSF-1 driven luciferase reporter signal | activation, % at 9 µM | NIH3T3-HGL HSF-1 luciferase reporter, MG132, 8 h; 100% = twice DMSO control signal | 300,000 tested, 1.7% active;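 active means mean replicate activation of at least 50% with a set share of replicates each reaching 50%; inconclusive means only one of those two conditions met; inactive means mean below 50% and too few replicates reaching it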;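 further: 0% = median of the neutral control wells and 100% = twice that signal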
HCV NS3 hel inh – inhibitors of Hepatitis C virus NS3 helicase; inhibition, % at 10.9 µM; AID 1800; NS3 helicase DNA unwinding, Cy5 molecular beacon fluorescence; 290,000 tested, 0.56% active;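 active means inhibition above the mean of all tested compounds plus 3 SD, set per campaign, cut at about 35% in these data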;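 further: 0% = DMSO wells and 100% = thioflavine S control wells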
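assay system = NS3 helicase fragment of HCV | buffer or medium = MOPS pH 6.5, MgCl2, DTT, Tween20, BSA | timing = 60 min unwinding reaction at 25 °C after ATP addition | signal = Cy5 beacon fluorescence read at start and 1 h | read-out basis = % inhibition of unwinding | control set = low DMSO, high thioflavine S at 110 µM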
HSP90 confirm – HSP90 inhibition, confirmation assay; rabbit reticulocyte lysate, luciferase refolding luminescence, 3 h; inhibition, % at 5.9 µM; shares compounds with HSP90 inh; AID 1846; 2,300 tested, 64% active; in the data active means inhibition above about 18%;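 further: 0% = vehicle wells and 100% = reference inhibitor wells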
luciferase ctr – counter-screen for HSP90 inhibitors: inhibitors of firefly luciferase | inhibition, % at 5.9 µM | AID 1847 | shares compounds with HSP90 inh | 2,300 tested, 48% active | purified native firefly luciferase, luminescence;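 active means inhibition above the mean inhibition of all tested sample wells plus 3 SD, cut at about 10% in these data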;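 further: 0% = DMSO with luciferase and 100% = wells lacking luciferase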
Target sequence (P08659 whole entry, looked up): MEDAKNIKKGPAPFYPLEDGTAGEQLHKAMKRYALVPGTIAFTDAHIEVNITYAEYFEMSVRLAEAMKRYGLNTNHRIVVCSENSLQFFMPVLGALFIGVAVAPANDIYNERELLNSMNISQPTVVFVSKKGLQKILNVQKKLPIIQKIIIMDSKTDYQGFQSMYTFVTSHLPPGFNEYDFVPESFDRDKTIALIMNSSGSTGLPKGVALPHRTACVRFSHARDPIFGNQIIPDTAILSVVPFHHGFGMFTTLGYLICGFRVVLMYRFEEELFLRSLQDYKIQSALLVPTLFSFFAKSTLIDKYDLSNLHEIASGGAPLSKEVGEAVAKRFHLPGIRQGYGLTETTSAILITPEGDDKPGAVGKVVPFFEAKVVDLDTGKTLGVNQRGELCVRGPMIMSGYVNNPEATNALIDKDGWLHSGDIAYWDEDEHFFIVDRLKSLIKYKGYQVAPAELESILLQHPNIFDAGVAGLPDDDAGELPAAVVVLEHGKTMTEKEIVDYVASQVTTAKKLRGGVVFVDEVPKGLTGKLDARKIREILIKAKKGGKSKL
An asterisk follows results filed as active; ? = inconclusive; · = not tested or not shown. In the library only some 3.8% were active in any assay of this set; here they are far more common.

SMILES | HSP90 inh | HSF1 inhib | Hep lipid drop | HSF-1 act | HCV NS3 hel inh | HSP90 confirm | luciferase ctr
c1csc(-c2ccc(N3CCOCC3)nn2)c1 | 28* | 8 | · | 19 | -5 | 34* | 17*
CC(O)CNC(=S)Nc1ccccc1 (centres undefined) | 23* | -5 | -3 | 0 | 6 | -6 | -13
O=C(N/C(=C\c1cccs1)C(=O)N1CCCCCC1)c1ccccc1 | 31* | -3 | · | -2 | 0 | -1 | -20
CCOC(=O)C(=O)Nc1ccc([N+](=O)[O-])cc1OC | 22* | 0 | 28 | 0 | 2 | -7 | -16
O=C(Nc1ccc2c(c1)OCO2)c1ccncc1 | -1 | -3 | · | 14 | -3 | · | ·
CN1CCc2c(sc3nc(SCC(=O)NCc4ccco4)n(-c4ccccc4)c(=O)c23)C1 | -2 | -1 | 5 | -2 | 22 | · | ·
COc1ccc(-c2nc(CS(=O)CC(=O)N3CCOCC3)c(C)o2)cc1OC (centres undefined) | 2 | -3 | 0 | -17 | 4 | · | ·
CCCOc1ccc(-c2c(C(=O)N/N=C/c3ccc(C)cc3)nnn2-c2nonc2N)cc1 | 5 | 4 | -23 | 18 | 19 | · | ·
Cc1cc(C)cc(NC(=O)CSc2nc3ccncc3[nH]2)c1 | 6 | -2 | · | -19 | -12 | · | ·
C/C(=N\Nc1nncc2ccccc12)c1ccc(OCC(=O)N(C)C)cc1 | 3 | -1 | 16 | 15 | -3 | · | ·
O=C(O)CNS(=O)(=O)Cc1ccccc1 | 7 | -4 | 5 | -3 | 1 | · | ·
CC(C)(C)C(=O)Nc1ccc(-c2cc3cc(Cl)ccc3o2)cc1 | 40* | -54* | 8 | -61 | 2 | 24* | 12*
Cc1c(C(=O)Nc2ccccn2)oc2ccccc12 | 4 | 23 | -39 | 41 | 1 | · | ·
CCOc1ccccc1N1CCN(C(=O)NCc2ccc(Cl)cc2)CC1 | -3 | -6 | 13 | -9 | -1 | · | ·
Cc1c(C(=O)N(CCC#N)c2ccccc2)sc2nc3n(c(=O)c12)CCCC3 | -3 | -5 | 31 | -8 | 4 | · | ·
O=C(Nc1nc2ccccc2[nH]1)NC1CCCCC1 | 23* | 4 | 9 | 20 | 14 | 24* | 6
O=C(N[C@@H](Cc1c[nH]c2ccccc12)C(=O)O)C1CCN(S(=O)(=O)c2ccc(Cl)cc2)CC1 | -3 | 10 | 3 | 5 | -8 | · | ·
CC(C)OC(=O)n1c(=S)oc2ccccc21 | -9 | 1 | 12 | 7 | 0 | · | ·
CCN(CC(=O)Nc1ccccc1OC)C(=O)CSCC(=O)Nc1ccc(OC)cc1 | · | 6 | · | 6 | · | · | ·
COc1ccc2[nH]c(C(=O)O)c(CCN3C(=O)c4cccc([N+](=O)[O-])c4C3=O)c2c1 | -2 | 2 | -1 | -2 | 8 | · | ·
COc1ccc(N2CCN(C(=O)c3oc4ccccc4c3NC(=O)CCc3cc(OC)no3)CC2)cc1 | 0 | 1 | 10 | 24 | -17 | · | ·
Cn1c(=O)[nH]c(=O)c2c1nc(N1CCCCC1)n2C/C=N/Nc1ccc(C(=O)O)cc1 | 41* | 2 | · | 25 | 5 | 29* | 36*
CC(C)(C)OC(=O)N1Cc2ccccc2C[C@H]1C(=O)NCC(=O)Nc1ccc2c(c1)OCCO2 | 32* | -64* | -12 | -63 | -7 | 52* | 69*
CC1=CC2=NC(=O)/C(=C\c3cccn3CCOc3cc(C)ccc3C)C(=N)N2O1 | 53* | -3 | -32 | -7 | -18 | -2 | -8
COc1ccc(OC(=O)Nc2ccc([N+](=O)[O-])cc2OC)cc1 | 20* | -31 | -2 | -40 | 7 | 0 | -13
SMILES | HSP90 inh | HSF1 inhib | Hep lipid drop | HSF-1 act | HCV NS3 hel inh | HSP90 confirm | luciferase ctr
N#CC1(C#N)COC23CCCCC2C1(C#N)C(=N)O3 (centres undefined) | 18* | -70* | · | -76 | 15 | -6 | -13
CC(=O)c1cc(C(=O)N2CCc3c([nH]c4ccccc34)C2C2CCCCC2)[nH]n1 (centres undefined) | 4 | 25 | 3 | 20 | -6 | · | ·
Cc1nc(N)sc1-c1csc(Nc2ccccn2)n1 | 5 | -16 | · | -11 | 12 | · | ·
CCOc1ccc(Nc2nc(-c3sc(N)nc3C)cs2)cc1 | 20* | -3 | 8 | -8 | -3 | 1 | -21
S=C(Nc1cccc(Cl)c1Cl)NC1CCN(Cc2ccccc2)CC1 | 0 | · | -10 | · | -26 | · | ·
O=C(NC1CCCCC1)NC1(C(=O)NCCCN2CCOCC2)CCCCC1 | 27* | 3 | 1 | 11 | -2 | -1 | -3
Cc1nnc(SCC(=O)N2c3ccccc3CC2C)s1 (centres undefined) | 1 | 8 | -2 | 14 | 1 | · | ·
O=C(NCc1ccc(F)cc1)C1CCCN1C(=O)Nc1cccc(F)c1 (centres undefined) | 24* | 4 | -12 | 16 | -1 | -1 | -3
O=[N+]([O-])c1ccc(N2CCN(c3ccc([N+](=O)[O-])cc3CO)CC2)c(CO)c1 | 19* | -3 | -3 | -4 | -6 | 5 | -4
COc1cc(C(=O)Nc2ccc(C(=O)O)cc2)ccc1OC(C)=O | 4 | 0 | 24 | 0 | 2 | · | ·
Cc1c(NC(=O)Nc2cccc(C(F)(F)F)c2)c(=O)n(-c2ccccc2)n1C | 0 | -5 | -14 | 1 | 16 | · | ·
COC(=O)c1nn(-c2ccc(Oc3ccccc3)cc2)c(=O)cc1O | 2 | -1 | 2 | -9 | -2 | · | ·
COc1ccc(NC(=O)/C(C#N)=C/c2ccc(Br)o2)cc1 | -1 | 8 | 5 | 11 | 17 | · | ·
CC(C)c1ccc(/C=C/C(=O)NC2=NCCS2)cc1 | 1 | 22 | · | 48 | -35 | · | ·
CC(C)n1cc(/C=N/Nc2ccc(C(=O)O)cc2)c2ccccc21 | 63* | -82* | -17 | -84 | 10 | 71* | 62*
CCc1ccn2cc(-c3ccc4c(c3)OCO4)nc2c1 | 73* | -31 | -25 | -32 | 5 | 86* | 85*
O=C(Nc1ccc(C(=O)N2CCCC2)cc1)c1cccc(C(F)(F)F)c1 | 21* | -5 | -1 | -15 | -10 | -8 | -13
COC(=O)c1ccc(OC)c(CN2CCCN(Cc3ccc(F)cc3)S2(=O)=O)c1 | 1 | 0 | -47 | 29 | -19 | · | ·
COc1ccccc1NC(=O)CCc1nc(-c2ccccc2F)no1 | -5 | -4 | 1 | 5 | -1 | · | ·
CN(C)/C=C1/Sc2ccccc2C1=O | 21* | 0 | · | -16 | 9 | -2 | -16
Cc1c(NC(=O)c2ccccc2N)cccc1C(=O)O | 20* | -6 | · | -28 | 9 | 13 | -6
COC(=O)c1ccc(COc2ccc(C(=O)c3ccccc3)cc2)o1 | -2 | 6 | -1 | 13 | -7 | · | ·

Compound activity: PubChem BioAssay, several laboratories
